Data reported in ChEMBL document CHEMBL1127729, “Synthesis and pharmacological evaluation of phenylacetamides as sodium-channel blockers” (J Med Chem, 1994).

Key:
[1] = target: Sodium channel protein type 2 subunit alpha (Rattus norvegicus, UniProt P04775); test: Inhibition of veratridine-induced Na+ influx in chinese hamster ovary cells expressing alpha subunit of rat brain type voltage-gated sodium channel type 2; format: functional
Outline: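 CNaIIA-1 cells (CHO-K1 transfected with rat brain IIA α subunit cDNA) in choline-based KRH buffer, pH 7.4. Compound at 0.01–100 μM final, added with 30 μM veratridine plus α-scorpion venom, 11 min at 37 °C. Cell-retained radioactivity counted after Triton lysis; IC50 determined.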

[2] = target: Sodium channel alpha subunits; brain (Types I, II, III) (Rattus norvegicus, UniProt P04775+P04774+P08104); test: Inhibition of [3H]- batrachotoxin binding to sodium channel in rat neocortical membrane; format: cell membranes
Rattus norvegicus [3] = species: Rattus norvegicus; test: In vitro inhibition of hypoxic-mediated cell injury in Dawley fetal rat brain
Rattus norvegicus [4] = species: Rattus norvegicus; test: In vitro inhibition of veratridine induced LDH release in rat embryos; format: functional
Outline: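 Rat embryo cortical neuron cultures, 17–18 days old, given compound together with 100 μM veratridine in HEPES saline (pH 7.4) for 10 min. Medium was then replaced by serum-free medium. LDH in medium taken 1 day later, read kinetically as A340 decline of NADH after pyruvate addition at 37 °C.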

Chain of Sodium channel protein type 2 subunit alpha (P04775 whole entry): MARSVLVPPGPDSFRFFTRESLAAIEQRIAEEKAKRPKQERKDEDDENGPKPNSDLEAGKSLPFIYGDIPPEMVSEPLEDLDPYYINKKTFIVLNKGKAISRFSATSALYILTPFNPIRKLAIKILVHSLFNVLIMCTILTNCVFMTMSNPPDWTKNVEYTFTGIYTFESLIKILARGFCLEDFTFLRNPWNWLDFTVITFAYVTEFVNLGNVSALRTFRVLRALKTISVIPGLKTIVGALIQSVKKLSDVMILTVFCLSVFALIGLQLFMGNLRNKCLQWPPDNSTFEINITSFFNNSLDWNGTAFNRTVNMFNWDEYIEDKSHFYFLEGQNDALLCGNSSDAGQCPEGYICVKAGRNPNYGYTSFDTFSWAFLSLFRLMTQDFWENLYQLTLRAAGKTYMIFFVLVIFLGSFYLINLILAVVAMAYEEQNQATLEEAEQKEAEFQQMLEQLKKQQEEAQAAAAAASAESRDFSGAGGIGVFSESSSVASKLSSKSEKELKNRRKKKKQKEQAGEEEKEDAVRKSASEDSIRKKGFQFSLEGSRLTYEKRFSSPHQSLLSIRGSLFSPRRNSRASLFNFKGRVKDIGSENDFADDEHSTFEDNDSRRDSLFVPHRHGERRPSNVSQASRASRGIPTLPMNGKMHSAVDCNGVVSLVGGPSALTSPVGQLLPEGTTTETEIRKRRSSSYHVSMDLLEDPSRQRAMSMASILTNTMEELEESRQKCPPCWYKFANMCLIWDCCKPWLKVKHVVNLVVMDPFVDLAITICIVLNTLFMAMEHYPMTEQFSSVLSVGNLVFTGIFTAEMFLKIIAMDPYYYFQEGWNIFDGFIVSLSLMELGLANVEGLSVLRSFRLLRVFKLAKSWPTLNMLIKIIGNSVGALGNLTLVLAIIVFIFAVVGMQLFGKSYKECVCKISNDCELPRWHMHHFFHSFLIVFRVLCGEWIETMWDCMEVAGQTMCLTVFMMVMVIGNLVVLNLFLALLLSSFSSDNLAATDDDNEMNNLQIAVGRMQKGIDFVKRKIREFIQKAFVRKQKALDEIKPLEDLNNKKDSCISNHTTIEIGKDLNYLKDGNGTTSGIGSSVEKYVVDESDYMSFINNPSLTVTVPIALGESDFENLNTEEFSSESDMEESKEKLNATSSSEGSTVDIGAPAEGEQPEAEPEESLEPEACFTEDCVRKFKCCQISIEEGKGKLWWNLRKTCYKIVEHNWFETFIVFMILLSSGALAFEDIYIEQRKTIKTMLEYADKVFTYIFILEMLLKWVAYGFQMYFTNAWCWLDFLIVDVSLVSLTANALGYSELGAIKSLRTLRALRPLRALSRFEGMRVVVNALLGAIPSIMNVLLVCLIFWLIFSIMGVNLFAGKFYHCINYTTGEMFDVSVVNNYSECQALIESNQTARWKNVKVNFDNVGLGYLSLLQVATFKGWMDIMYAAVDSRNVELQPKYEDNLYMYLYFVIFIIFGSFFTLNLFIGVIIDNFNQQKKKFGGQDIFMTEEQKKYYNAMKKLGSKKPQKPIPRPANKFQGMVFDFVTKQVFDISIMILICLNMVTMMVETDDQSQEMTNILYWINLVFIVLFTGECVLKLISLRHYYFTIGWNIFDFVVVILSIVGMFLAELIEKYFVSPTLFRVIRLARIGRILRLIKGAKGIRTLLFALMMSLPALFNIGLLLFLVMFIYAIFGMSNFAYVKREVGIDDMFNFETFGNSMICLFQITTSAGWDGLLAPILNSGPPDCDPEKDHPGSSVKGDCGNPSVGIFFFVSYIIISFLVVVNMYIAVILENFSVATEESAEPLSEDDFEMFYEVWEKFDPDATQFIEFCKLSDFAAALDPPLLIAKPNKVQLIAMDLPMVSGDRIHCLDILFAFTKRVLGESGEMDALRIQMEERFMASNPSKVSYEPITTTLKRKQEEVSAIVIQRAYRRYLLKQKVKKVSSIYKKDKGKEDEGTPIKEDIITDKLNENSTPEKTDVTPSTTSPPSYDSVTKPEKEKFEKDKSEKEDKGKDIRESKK

Compound	IC50 [1] [µM]	Ki [2] [µM]	IC50 (Rattus norvegicus [3]) [µM]	IC50 (Rattus norvegicus [4]) [µM]
CC1CCCC(C)N1CCCNC(=O)C(c1ccc(F)cc1)c1ccc(F)cc1 (centres undefined)	5.8	0.13	–	–
Cc1cccc(C)c1NC(=O)CN1CCN(CCCC(c2ccc(F)cc2)c2ccc(F)cc2)CC1 [LIDOFLAZINE]	2.4	0.077	–	–
COc1ccc(C(C(=O)NCCCN2C(C)CCCC2C)c2ccc(OC)cc2)cc1 (centres undefined)	3.1	1	–	–
CC1CCCC(C)N1CCCNC(=O)C(c1ccccc1)c1ccccc1 (centres undefined)	2.7	0.26	89	5
COc1ccc(C(C(=O)NCCCN2C(C)CCCC2C)c2ccc(OC)c3ccccc23)c2ccccc12 (centres undefined)	13	0.24	–	–
CC1CCCC(C)N1CCCNC(=O)N(c1ccccc1)c1ccccc1 (centres undefined)	–	–	> 100	> 30
CC1CCCC(C)N1CCCNC(=O)C1c2ccccc2-c2ccccc21 (centres undefined)	29	2.3	51	> 30
CC1CCCC(C)N1CCCNC(=O)C(c1ccc(Cl)cc1)c1ccc(Cl)cc1 (centres undefined)	4.5	0.11	–	–
CC1CCCC(C)N1CCCNC(=O)C1(c2ccccc2)CCCCC1 (centres undefined)	4.3	0.38	61	12
CC1CCCC(C)N1CCCN1C(=O)CC(c2ccccc2)(c2ccccc2)C1=O (centres undefined)	3.6	1	–	–
Fc1ccc(C(c2ccc(F)cc2)N2CCN(C/C=C/c3ccccc3)CC2)cc1 [FLUNARIZINE]	–	–	–	2
CC1CCCC(C)N1CCCNC(=O)Cc1cccc2ccccc12 (centres undefined)	> 100	6.9	–	–
CC1CCCC(C)N1CCCNC(=O)C1c2ccccc2Oc2ccccc21 (centres undefined)	13	0.41	–	–
CC1CCCC(C)N1CCCNC(=O)Cc1ccccc1 (centres undefined)	> 100	21	> 100	> 30
CC1CCCC(C)N1CCCNC(=O)C(c1ccccc1Cl)c1ccccc1Cl (centres undefined)	3.5	0.073	4.8	6
